A short description of data set [1]: Half life in C57BL/6 mouse brain at 2 mg/kg, iv. The data set is classed as ADME, organism-based. On the set-up: dose 2 mg/kg, route intravenous. The method, boiled down: (§1)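 Male C57BL/6 mice received a single intravenous dose of 2 mg/kg, formulated at 1 mg/mL in 50% 1-methyl-2-pyrrolidinone in saline. Plasma and brain concentrations were followed to derive PK parameters. Brain to plasma ratio was calculated from AUC.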

Data set [2] is described as follows: AUC (0 to infinity) in C57BL/6 mouse brain at 10 mg/kg, po. The data set is classed as ADME, organism-based. On the set-up: time infinity, dose 10 mg/kg, route oral. The method, boiled down: (§2)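 Male C57BL/6 mice were dosed orally at 10 mg/kg, formulated at 1 mg/mL in 5% DMSO/0.5% MC/0.2% tween 80. Plasma and brain were sampled for PK parameters. Brain to plasma ratio was based on AUC0-24.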

The nature of data set [3]: Half life in C57BL/6 mouse plasma at 2 mg/kg, iv. The data set is classed as ADME, organism-based. On the set-up: dose 2 mg/kg, route intravenous. The method, boiled down: as §1
Data set [4] can be described thus: AUC (0 to infinity) in C57BL/6 mouse plasma at 10 mg/kg, po. The data set is classed as ADME, organism-based. On the set-up: time infinity, dose 10 mg/kg, route oral. The method in brief: as §2
The nature of data set [5]: AUC (0 to infinity) in C57BL/6 mouse brain at 2 mg/kg, iv. The arrangement: time infinity, dose 2 mg/kg, route intravenous. It counts as ADME, organism-based. The method, boiled down: as §1
Data set [6] is described as follows: AUC (0 to infinity) in C57BL/6 mouse plasma at 2 mg/kg, iv. It counts as ADME, organism-based. On the set-up: time infinity, dose 2 mg/kg, route intravenous. The method in brief:
as §1

Data set [7] in a line: Tmax in C57BL/6 mouse brain at 10 mg/kg, po. It counts as ADME, organism-based. On the set-up: dose 10 mg/kg, route oral. The method, boiled down:
as §2

The nature of data set [8]: Tmax in C57BL/6 mouse plasma at 10 mg/kg, po. It counts as ADME, organism-based. On the set-up: dose 10 mg/kg, route oral. The method in brief: as §2
Data set [9] in a line: Tmax in C57BL/6 mouse brain at 2 mg/kg, iv. It counts as ADME, organism-based. The arrangement: dose 2 mg/kg, route intravenous. The method, boiled down:
as §1

The nature of data set [10]: Tmax in C57BL/6 mouse plasma at 2 mg/kg, iv. It counts as ADME, organism-based. The arrangement: dose 2 mg/kg, route intravenous. The method, boiled down:
as §1

Data set [11] can be described thus: Cmax in C57BL/6 mouse plasma at 10 mg/kg, po. It counts as ADME, organism-based. The arrangement: dose 10 mg/kg, route oral. The method, boiled down:
as §2

Data set [12] in a line: Cmax in C57BL/6 mouse brain at 10 mg/kg, po. The data set is classed as ADME, organism-based. On the set-up: dose 10 mg/kg, route oral. The method in brief: as §2
Data set [13] can be described thus: Cmax in C57BL/6 mouse plasma at 2 mg/kg, iv. The arrangement: dose 2 mg/kg, route intravenous. The data set is classed as ADME, organism-based. The method, boiled down:
as §1

Data set [14] is described as follows: Cmax in C57BL/6 mouse brain at 2 mg/kg, iv. The data set is classed as ADME, organism-based. On the set-up: dose 2 mg/kg, route intravenous. The method in brief:
as §1

The nature of data set [15]: Drug metabolism in rat liver microsomes at 5 uM after 20 mins. To be noted: read-out: Drug metabolism. It counts as ADME, Microsome. The method in brief:
(§3)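 Substrate at 5 µM incubated at 37 °C for 20 min with in-house liver microsome preparations (human, mouse or rat). Reported as the percentage of parent compound metabolized.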

Data set [16] can be described thus: Drug metabolism in human liver microsomes at 5 uM after 20 mins. The data set is classed as ADME, Microsome. To be noted: read-out: Drug metabolism. The method in brief:
as §3

Data set [17] in a line: Drug metabolism in mouse liver microsomes at 5 uM after 20 mins. It counts as ADME, Microsome. To be noted: read-out: Drug metabolism. The method in brief: as §3
The target in data set [18] is Histamine H3 receptor (Rattus norvegicus, UniProt Q9QYN8). The data set can be described thus: Displacement of [3H]N-alpha-methylhistamine from recombinant rat histamine H3 receptor transfected in CHO cell membranes after 1 hr by scintillation counting analysis. On the set-up: species or system Membrane. The method, boiled down: (§4)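 Radioligand displacement of [3H]N-α-methylhistamine using membranes from CHO cells stably transfected with recombinant human or rat H3 receptor. Ki is presented as a range of multiple experiments (n ≥ 3).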

In data set [19] the target is Histamine H3 receptor (Homo sapiens, UniProt Q9Y5N1). In words: Displacement of [3H]N-alpha-methylhistamine from recombinant human histamine H3 receptor transfected in CHO cell membranes after 1 hr by scintillation counting analysis. The method, boiled down:
as §4

The nature of data set [20]: Partition coefficient, log P of the compound. As to conditions: octanol/water. It counts as physicochemical.
The nature of data set [21]: Distribution coefficient, log D of the compound. It counts as physicochemical. To be noted: octanol/water.
The target in another data set is Histamine receptor H3 (Macaca mulatta, UniProt Q865E1). The data set can be described thus: Displacement of [3H]N-alpha-methylhistamine from recombinant rhesus monkey histamine H3 receptor transfected in CHO cell membranes after 1 hr by scintillation counting analysis.
Data set [22] in a line: Solubility of the compound in PBS buffer at pH 7.4. It counts as physicochemical. The method in brief:
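Solubility measured in PBS at pH 7.4.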

In a further data set the test system is Mus musculus. The data set can be described thus: Toxicity in mouse assessed as appearance of abnormal clinical signs at 3 to 30 mg/kg, po after 1 week. The arrangement: dose 3-30 mg/kg, route oral. The data set is classed as organism-based. As to conditions: in vivo, 168 h. The method, boiled down:
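Behavioral safety study in mice given single oral doses of 3, 10 and 30 mg/kg. Tremors, tail pinch response, body temperature, pupil size and body weight were scored at 2 and 6 h post dose. Clinical signs were observed over one week after dosing.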

Consider one compound from ChEMBL document CHEMBL2401654, “Synthesis, characterization, and biological assessment of the four stereoisomers of the H(3) receptor antagonist 5-fluoro-2-methyl-N-[2-methyl-4-(2-methyl[1,3']bipyrrolidinyl-1'-yl)phenyl]benzamide” (Bioorg Med Chem Lett, 2013).

Converted amounts (≈) assume the structure as drawn.

Sequence of Histamine receptor H3 (Q865E1 whole entry): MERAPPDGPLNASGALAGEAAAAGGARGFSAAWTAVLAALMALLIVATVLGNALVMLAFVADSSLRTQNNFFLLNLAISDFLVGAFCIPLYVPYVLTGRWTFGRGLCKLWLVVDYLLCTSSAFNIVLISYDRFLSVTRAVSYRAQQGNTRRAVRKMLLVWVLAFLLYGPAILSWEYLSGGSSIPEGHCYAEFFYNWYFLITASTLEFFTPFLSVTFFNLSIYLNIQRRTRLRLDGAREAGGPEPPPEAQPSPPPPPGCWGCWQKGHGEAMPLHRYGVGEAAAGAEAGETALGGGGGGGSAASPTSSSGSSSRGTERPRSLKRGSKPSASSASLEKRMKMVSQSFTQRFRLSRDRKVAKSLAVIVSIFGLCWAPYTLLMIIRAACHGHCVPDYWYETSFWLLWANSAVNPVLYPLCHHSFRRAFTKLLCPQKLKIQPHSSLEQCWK
Sequence of Histamine H3 receptor (Homo sapiens, UniProt Q9Y5N1) (Q9Y5N1 whole entry): as the sequence (Q865E1 whole entry) above, with N148D, G240A, A282V, T289A, A290T, A300V, Q442H counted along it
Sequence of Histamine H3 receptor (Rattus norvegicus, UniProt Q9QYN8) (Q9QYN8 whole entry): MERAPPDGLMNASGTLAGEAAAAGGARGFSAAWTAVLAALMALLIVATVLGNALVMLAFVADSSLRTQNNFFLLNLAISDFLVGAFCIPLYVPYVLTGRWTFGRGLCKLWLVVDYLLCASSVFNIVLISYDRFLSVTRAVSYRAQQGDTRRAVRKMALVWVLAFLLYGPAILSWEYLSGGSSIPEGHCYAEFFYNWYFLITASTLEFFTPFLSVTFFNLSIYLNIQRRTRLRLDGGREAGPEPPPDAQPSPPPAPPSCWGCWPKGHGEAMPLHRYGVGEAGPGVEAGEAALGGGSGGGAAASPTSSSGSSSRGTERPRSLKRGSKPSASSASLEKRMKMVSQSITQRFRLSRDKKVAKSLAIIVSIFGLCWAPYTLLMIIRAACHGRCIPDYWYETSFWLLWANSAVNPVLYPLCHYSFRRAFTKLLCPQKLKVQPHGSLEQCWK

For the compound `Cc1cc(N2CC[C@H](N3CCC[C@@H]3C)C2)ccc1NC(=O)c1cc(F)ccc1C`, the half-life in data set [1] was 96 min; in data set [3] it was 156 min. The AUC(0-inf) in [2] was found to be 18000 ng·h/mL; in [4], 4000 ng·h/mL; in data set [5] it was 2600 ng·h/mL; in data set [6], 560 ng·h/mL. The time of peak concentration (Tmax) worked out at 60 min in [7], 10.2 min in [8], 4.98 min in data set [9] and 4.98 min in data set [10]. For the same compound, the Cmax is 1310 ng/mL in data set [11], 4290 ng/mL in data set [12], 2000 ng/mL in [13] and 4820 ng/mL in data set [14]. In addition, the metabolised at 20 min, 5 µM in [15] came to 20%; in data set [16], 3%; in [17], 19%. The Ki came out at 3 nM at Histamine H3 receptor [18], 3.4 nM at Histamine H3 receptor [19] and 2.5 nM at Histamine receptor H3. The compound also registered a logP in data set [20] of 3.55. Besides, the log distribution coefficient (logD) in data set [21] was determined as 2.09. In addition, the solubility in [22] was 293 µg/mL (≈ 742 µM). The Activity entry with Mus musculus was “Non-toxic”.
